In the library only some 2.2% were active in any assay of this set; here they are far more common.
ERAP1 inh = ERAP1 (human) enzyme inhibition | Q9NZ08 | recombinant ERAP1, Leu-AMC fluorescence, 60 min | inhibition, % at 10.7 µM | 0.15% of 340,000 active | AID 652197;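 active means mean replicate inhibition of at least 30%, or all replicates individually reaching that 30% level; inactive means mean below 30% and not every replicate reaching it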
Target sequence (Q9NZ08 whole entry, looked up): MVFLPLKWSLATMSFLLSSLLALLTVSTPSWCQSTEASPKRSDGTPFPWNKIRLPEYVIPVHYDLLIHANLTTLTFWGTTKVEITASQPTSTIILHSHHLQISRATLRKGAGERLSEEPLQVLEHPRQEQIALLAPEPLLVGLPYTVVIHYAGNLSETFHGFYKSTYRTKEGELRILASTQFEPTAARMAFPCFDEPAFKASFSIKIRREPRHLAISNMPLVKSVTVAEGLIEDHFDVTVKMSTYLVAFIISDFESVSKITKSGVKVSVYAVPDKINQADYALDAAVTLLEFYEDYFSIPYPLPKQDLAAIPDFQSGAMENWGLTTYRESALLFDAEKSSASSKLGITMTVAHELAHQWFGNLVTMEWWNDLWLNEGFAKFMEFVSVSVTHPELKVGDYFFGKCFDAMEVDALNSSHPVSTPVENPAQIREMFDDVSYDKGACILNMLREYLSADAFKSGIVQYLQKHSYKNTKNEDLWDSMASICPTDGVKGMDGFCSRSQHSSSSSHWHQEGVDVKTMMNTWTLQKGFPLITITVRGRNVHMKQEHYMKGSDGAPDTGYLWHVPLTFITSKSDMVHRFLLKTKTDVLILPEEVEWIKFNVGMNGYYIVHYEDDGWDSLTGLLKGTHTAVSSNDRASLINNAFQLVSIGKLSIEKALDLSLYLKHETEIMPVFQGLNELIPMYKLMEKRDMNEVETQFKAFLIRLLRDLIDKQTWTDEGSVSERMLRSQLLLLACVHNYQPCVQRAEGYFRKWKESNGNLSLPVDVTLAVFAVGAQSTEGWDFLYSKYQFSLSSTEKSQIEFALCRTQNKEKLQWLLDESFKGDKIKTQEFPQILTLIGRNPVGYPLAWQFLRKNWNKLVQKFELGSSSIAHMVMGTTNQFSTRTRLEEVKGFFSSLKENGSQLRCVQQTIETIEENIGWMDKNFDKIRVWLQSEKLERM
FGF22 binding = shifts melting point of recombinant human FGF22; activity (Tm shift, normalised), % at 9.99 µM; 1.5% of 340,000 active; AID 651658; recombinant FGF22 thermal shift, SYPRO orange fluorescence; percent of sucrose octasulfate shift, DMSO zero;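 active means mean Tm shift, scaled 0 neutral to 100 positive control, at about 1.3% or above, every replicate too, limit read from the data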
FN deposit inh = fibronectin deposition inhibition | 0.086% of 350,000 active | inhibition, % at 12.6 µM | AH1F fibroblasts, Alexa488-fibronectin deposition fluorescence, overnight;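 active means mean inhibition across replicates of 30% or more, regardless of how many single replicates reach that level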
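material = AH1F fibroblast monolayer depositing Alexa488-labelled fibronectin into matrix | amount = 10000 AH1F cells/well | buffer or medium = DMEM plus 2% serum, read in PBS | incubation = 1 h cell adhesion before compound, then overnight fibronectin incubation | detection = fluorescence at 485 nm excitation, 525 nm emission | evaluation = percent inhibition as loss of matrix-bound fibronectin fluorescence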
SIRT5 inh = blocks human SIRT5 desuccinylation of peptide; Q9NXA8; Purified SirT5, succinyl-peptide AMC, trypsin-coupled fluorescence; inhibition, % at 15 µM; 1.1% of 330,000 active; AID 652115; in the data active means inhibition above about 15%
PGC1a acetyl inh = modulators of PGC1a acetylation; U2OS PGC1a acetylation, AlphaScreen anti-acetyl-lysine; with virally co-expressed GCN5 acetyltransferase; 0.17% of 350,000 active; inhibition, % at 15.6 µM;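 active means every replicate shows inhibition of at least 40%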
Large screens that a line does not name were inactive.

CCOc1cccc(C(=O)Nc2cc(C)ccc2NC(=O)c2ccco2)c1	none
O=C(/C=C/c1ccc(Cl)c([N+](=O)[O-])c1)Nc1ccc(NC(=O)c2ccco2)cc1	none
Nc1nc(F)nc2c1ncn2[C@@H]1O[C@H](CO)[C@@H](O)[C@H]1O	PGC1a acetyl inh 82.6
COc1ccc(S(=O)(=O)N(C)C[C@H]2OCCCC[C@@H](C)Oc3ccc(NC(=O)Nc4cccc5ccccc45)cc3C(=O)N([C@@H](C)CO)C[C@H]2C)cc1	FGF22 binding 1.5 (no result: FN deposit inh)
C[C@@H]1CN([C@H](C)CO)C(=O)c2cc(NC(=O)CCN3CCOCC3)ccc2O[C@H]1CN(C)C(=O)NC1CCCCC1	none (no result: FN deposit inh)
NC(=O)c1ncn([C@@H]2O[C@H](CNCc3cccn3-c3ccncc3)[C@@H](O)[C@H]2O)n1	FGF22 binding 43 (no result: SIRT5 inh)
CCOC(=O)Cn1c(COc2ccccc2OC)[n+](C)c2ccccc21	none
C[C@H](CO)N1C[C@H](C)[C@@H](CN(C)Cc2cccc(C(=O)O)c2)Oc2cc(Br)ccc2S1(=O)=O	none
COc1ccc(CN(C)C[C@@H]2OCCCC[C@@H](C)Oc3ccc(NC(=O)Nc4ccc(F)cc4)cc3C(=O)N([C@@H](C)CO)C[C@@H]2C)cc1	none (no result: FN deposit inh)
C[C@@H]1CN([C@@H](C)CO)C(=O)Cc2cc(NC(=O)Cc3ccccc3)ccc2O[C@H]1CN(C)S(=O)(=O)c1ccc(Cl)cc1	none
CC1CCCC(NC(=O)COC(=O)CCC(=O)c2ccc(F)cc2)C1C (stereo not given)	FGF22 binding 44 (no result: SIRT5 inh)
O=c1c2c([N+](=O)[O-])cc([N+](=O)[O-])cc2sn1Cc1ccccc1	ERAP1 inh 87.8, SIRT5 inh 20.4 (no result: PGC1a acetyl inh)
CC(CN1C(C)CCCC1C)OC(=O)c1ccc(Cl)cc1 (stereo not given)	FGF22 binding 44.1
COc1cccc(-c2ccc([C@@H]3[C@@H](CO)N4C(=O)CN(C(=O)NC(C)C)C[C@@H]34)cc2)c1	none (no result: FN deposit inh)
O=C(OCc1cccc([N+](=O)[O-])c1)c1cccnc1	FGF22 binding 43 (no result: PGC1a acetyl inh)
CCOc1ccc2nc(SCC(=O)Nc3cc(C)on3)c(C)cc2c1	SIRT5 inh 80.9 (no result: PGC1a acetyl inh)
CC1CN(S(=O)(=O)c2ccc(C(=O)Nc3nc(-c4cc5ccccc5o4)cs3)cc2)CC(C)O1 (stereo not given)	FGF22 binding 43.9 (no result: PGC1a acetyl inh)
C[C@@H]1CCCCO[C@H](CN(C)C(=O)Nc2cccc3ccccc23)[C@@H](C)CN([C@H](C)CO)C(=O)c2cc(NS(=O)(=O)c3ccc(F)cc3)ccc2O1	none (no result: FGF22 binding)
CC(C)C#Cc1cnc2c(c1)C(=O)N([C@@H](C)CO)C[C@H](C)[C@@H](CN(C)C(=O)Cc1ccccn1)O2	SIRT5 inh 17
O=C(CC(CC(=O)c1ccccc1)C(=O)O)c1ccccc1	none (no result: ERAP1 inh, FGF22 binding, SIRT5 inh)
C[C@@H]1CCCCO[C@@H](CN(C)Cc2ccc(Cl)c(Cl)c2)[C@@H](C)CN([C@H](C)CO)C(=O)c2cc(NC(=O)CCCCCC(=O)Nc3ccccc3N)ccc2O1	SIRT5 inh 24
CCCC[C@@H]1C=C(C(=O)O)[C@H](c2ccc3c(c2)OCO3)N1S(=O)(=O)c1ccc(C)cc1	FGF22 binding 1.8
COc1ccc(NC(=O)Nc2ccc3c(c2)C(=O)N([C@H](C)CO)C[C@H](C)[C@@H](CN(C)C(=O)C2CCCCC2)OCCCC[C@H](C)O3)cc1	none (no result: FN deposit inh)
CCCNC(=O)N1C[C@@H](O)COC[C@H]2O[C@@H](CC(=O)NCc3ccc(Cl)c(Cl)c3)CC[C@@H]21	none
OC1(CC#CCN2CCCCC2)c2ccccc2-c2ccccc21	none (no result: PGC1a acetyl inh)
C[C@H]1CN([C@@H](C)CO)C(=O)Cc2cc(N(C)C)ccc2O[C@H]1CN(C)C(=O)Nc1cccc2ccccc12	none (no result: FGF22 binding, FN deposit inh)
CC(=O)Nc1ccc(C(=O)OCc2ccc(F)cc2)cc1	FGF22 binding 43 (no result: FN deposit inh)
COc1ccccc1C(=O)Nc1ccc2c(c1)C(=O)N(C)[C@H]1CC[C@H](CC(=O)Nc3cccc(C(C)C)c3)O[C@@H]1CO2	SIRT5 inh 19 (no result: PGC1a acetyl inh)
CC(=O)N1CC[C@H]2[C@@H]1c1cc(-c3ccc(C#N)cc3)ccc1N(C)[C@H]2CO	none
O=c1[nH]c2cc([N+](=O)[O-])c([N+](=O)[O-])cc2[nH]c1=O	none (no result: PGC1a acetyl inh)
OC(COc1ccc2c(c1)OCO2)CN1CCCCC1 (stereo not given)	FGF22 binding 44 (no result: PGC1a acetyl inh)
CCC[N+]1(CC#CC2(O)CCCCC2)CCOCC1	ERAP1 inh 85.1 (no result: FN deposit inh, SIRT5 inh, PGC1a acetyl inh)
COc1ccccc1CN(C)C[C@H]1OCc2ccccc2-c2c(n(C)c3ccccc23)C(=O)N([C@@H](C)CO)C[C@H]1C	SIRT5 inh 15
O=C1CCC2c3ccc4ccccc4c3CCN12 (stereo not given)	FN deposit inh 30 (no result: ERAP1 inh, FGF22 binding, SIRT5 inh)
CCC(=O)N[C@@H]1C=C[C@@H](CC(=O)OC)O[C@@H]1CO	none
CCOCCCn1c(=NC(=O)c2ccco2)c(C(=O)OCC)cc2c(=O)n3cccc(C)c3nc21	ERAP1 inh 60
CN(C)c1ccc(/C=C2\N=C(C(C)(C)C)OC2=O)cc1	SIRT5 inh 18
CNc1ccc2ncc(-c3ccc(OC)c(OC)c3)n2n1	PGC1a acetyl inh 58
O=S(=O)(c1ccc(-c2ccccc2)cc1)N1C[C@@H]2N[C@H](C1)C2c1ccc(-c2ccccc2)cc1 (stereo not given in full)	none
CC(C)c1csc(CN2CCN(Cc3ccccc3)C(CCO)C2)n1 (stereo not given)	none (no result: FN deposit inh)
CC(C)CC#Cc1cnc2c(c1)C(=O)N([C@@H](C)CO)C[C@@H](C)[C@@H](CN(C)S(=O)(=O)c1cn(C)cn1)O2	none
COCC1OC(OC(C)C(O)c2cnc3nc(N)[nH]c(=O)c3n2)C(O)C(OC)C1O (stereo not given)	ERAP1 inh 32.8 (no result: FN deposit inh, SIRT5 inh)
COc1ccc(-n2nc(C(=O)O)cc2-c2ccccc2)cc1	SIRT5 inh 17.6 (no result: PGC1a acetyl inh)
C[C@H](CO)N1C[C@H](C)[C@@H](CN(C)Cc2ccccc2)Oc2ccc(N(C)C)cc2C1=O	SIRT5 inh 21 (no result: FN deposit inh)
CC1=NOC(=O)/C1=C\c1ccc(-c2ccc(Br)cc2C(=O)O)o1	ERAP1 inh 37.6
CC(=O)N(C)C[C@H]1Oc2ncc(C#Cc3ccccc3F)cc2C(=O)N([C@@H](C)CO)C[C@@H]1C	none
O=C(O)c1ccc(-n2nc(C(F)(F)F)c3c2CCCC3)cc1	none (no result: FGF22 binding)
COc1ccc2c3c(n(C)c2c1)[C@@H](CO)N(S(=O)(=O)c1ccc(C)cc1)CC31CCN(S(=O)(=O)c2ccc(C)cc2)CC1	none (no result: FN deposit inh)
CN1c2ccc(-c3ccccc3)cc2[C@H]2[C@H](CCN2C(=O)Nc2ccccc2F)[C@H]1CO	none
C[C@@H]1CN([C@@H](C)CO)S(=O)(=O)c2ccc(C#CCC3CCCC3)cc2O[C@H]1CN(C)Cc1cccc(C(=O)O)c1	SIRT5 inh 17 (no result: FN deposit inh)
O=[N+]([O-])c1cccc(/C=N/n2cnnc2)c1O	none (no result: ERAP1 inh, FGF22 binding, FN deposit inh, SIRT5 inh)
